Test results from ChEMBL document CHEMBL1828620, “Synthesis of novel 6-phenyl-2,4-disubstituted pyrimidine-5-carbonitriles as potential antimicrobial agents” (2011).
≈ marks a conversion by molar mass, not a printed value.

Columns and labels:
Assay type in all cases: functional
Candida albicans [1] = test: Antifungal activity against Candida albicans IFO 0583 at 200 ug/disc after 48 hrs by agar disc diffusion method; conditions: IFO 0583, 48 h, read-out: DIZ
How it was run: (§1)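 Agar disc diffusion: sterile 8 mm filter-paper discs moistened with compound solution in DMSO, placed on agar plates each pre-inoculated with one organism; plates held at 37 °C; growth inhibition zone diameter measured after 24 h (bacteria) or 48 h (C. albicans).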

Pseudomonas aeruginosa [2] = test: Antimicrobial activity against Pseudomonas aeruginosa IFO 3448 at 200 ug/disc after 24 hrs by agar disc diffusion method; conditions: IFO 3448, 24 h, read-out: DIZ; how it was run: as §1
Bacillus subtilis [3] = test: Antimicrobial activity against Bacillus subtilis IFO 3007 at 200 ug/disc after 24 hrs by agar disc diffusion method; conditions: IFO 3007, 24 h, read-out: DIZ; how it was run: as §1
Micrococcus luteus [4] = test: Antimicrobial activity against Micrococcus luteus IFO 3232 at 200 ug/disc after 24 hrs by agar disc diffusion method; conditions: IFO 3232, 24 h, read-out: DIZ; how it was run: as §1
Escherichia coli [5] = test: Antimicrobial activity against Escherichia coli IFO 3301 at 200 ug/disc after 24 hrs by agar disc diffusion method; conditions: IFO 3301, 24 h, read-out: DIZ; how it was run: as §1
Staphylococcus aureus [6] = test: Antimicrobial activity against Staphylococcus aureus IFO 3060 at 200 ug/disc after 24 hrs by agar disc diffusion method; conditions: IFO 3060, 24 h, read-out: DIZ; how it was run: as §1
Staphylococcus aureus [7] = test: Antimicrobial activity against Staphylococcus aureus IFO 3060 at 100 ug/disc after 24 hrs by agar disc diffusion method; how it was run: as §1
Micrococcus luteus [8] = test: Antimicrobial activity against Micrococcus luteus IFO 3232 after 24 hrs by two fold serial dilution method
Micrococcus luteus [9] = test: Antimicrobial activity against Micrococcus luteus IFO 3232 at 100 ug/disc after 24 hrs by agar disc diffusion method; how it was run: as §1
Pseudomonas aeruginosa [10] = test: Antimicrobial activity against Pseudomonas aeruginosa IFO 3448 after 24 hrs by two fold serial dilution method
Staphylococcus aureus [11] = test: Antimicrobial activity against Staphylococcus aureus IFO 3060 after 24 hrs by two fold serial dilution method
Escherichia coli [12] = test: Antimicrobial activity against Escherichia coli IFO 3301 at 100 ug/disc after 24 hrs by agar disc diffusion method; how it was run: as §1
Bacillus subtilis [13] = test: Antimicrobial activity against Bacillus subtilis IFO 3007 after 24 hrs by two fold serial dilution method
Bacillus subtilis [14] = test: Antimicrobial activity against Bacillus subtilis IFO 3007 at 100 ug/disc after 24 hrs by agar disc diffusion method; how it was run: as §1
Pseudomonas aeruginosa [15] = test: Antimicrobial activity against Pseudomonas aeruginosa IFO 3448 at 100 ug/disc after 24 hrs by agar disc diffusion method; how it was run: as §1
Escherichia coli [16] = test: Antimicrobial activity against Escherichia coli IFO 3301 after 24 hrs by two fold serial dilution method
Candida albicans [17] = test: Antifungal activity against Candida albicans IFO 0583 at 100 ug/disc after 48 hrs by agar disc diffusion method; conditions: IFO 0583, 48 h, read-out: DIZ; how it was run: as §1

MIC (Staphylococcus aureus [11]; IFO 3060, 24 h) [µg/mL] | MIC (Bacillus subtilis [13]; IFO 3007, 24 h) [µg/mL] | Compound | zone of inhibition at 200 µg/disc (Candida albicans [1]) [mm] | zone of inhibition at 200 µg/disc (Pseudomonas aeruginosa [2]) [mm] | zone of inhibition at 200 µg/disc (Bacillus subtilis [3]) [mm] | zone of inhibition at 200 µg/disc (Micrococcus luteus [4]) [mm] | zone of inhibition at 200 µg/disc (Escherichia coli [5]) [mm] | zone of inhibition at 200 µg/disc (Staphylococcus aureus [6]) [mm] | also measured
– | – | N#Cc1c(Cl)nc(SCc2ccc(Cl)cc2)nc1-c1ccccc1 | 12 | 14 | 26 | 18 | 16 | 24 | –
– | – | Cc1cccc(Sc2nc(SCc3ccc(Cl)cc3)nc(-c3ccccc3)c2C#N)c1 | < 10 | < 10 | < 10 | < 10 | < 10 | < 10 | –
8 (≈ 27.8 µM) | 2 (≈ 6.96 µM) | COCCSc1nc(-c2ccccc2)c(C#N)c(=O)[nH]1 | < 10 | 10 | 22 | 17 | 12 | 18 | –
0.5 (≈ 1.41 µM) | 1 (≈ 2.82 µM) | N#Cc1c(-c2ccccc2)nc(SCc2ccc([N+](=O)[O-])o2)[nH]c1=O | 11 | 21 | 28 | 24 | 22 | 33 | MIC (Escherichia coli [16]; IFO 3301, 24 h): 2 µg/mL (≈ 5.64 µM); MIC (Micrococcus luteus [8]; IFO 3232, 24 h): 1 µg/mL (≈ 2.82 µM); MIC (Pseudomonas aeruginosa [10]; IFO 3448, 24 h): 4 µg/mL (≈ 11.3 µM)
4 (≈ 11.9 µM) | 2 (≈ 5.93 µM) | N#Cc1c(-c2ccccc2)nc(SCc2ccc(F)cc2)[nH]c1=O | < 10 | 14 | 26 | 21 | 18 | 22 | MIC (Escherichia coli [16]; IFO 3301, 24 h): 8 µg/mL (≈ 23.7 µM); MIC (Micrococcus luteus [8]; IFO 3232, 24 h): 4 µg/mL (≈ 11.9 µM)
4 (≈ 13.3 µM) | 4 (≈ 13.3 µM) | CCOCCSc1nc(-c2ccccc2)c(C#N)c(=O)[nH]1 | < 10 | 11 | 24 | 17 | 14 | 21 | –
– | – | N#Cc1c(-c2ccccc2)nc(SCc2ccc([N+](=O)[O-])cc2)[nH]c1=O | < 10 | < 10 | 17 | 13 | 12 | 14 | –
– | – | N#Cc1c(-c2ccccc2)nc(SCOCc2ccccc2)[nH]c1=O | < 10 | < 10 | 16 | 13 | < 10 | 14 | –
– | – | N#Cc1c(Sc2ccccc2)nc(SCc2ccc(Cl)cc2)nc1-c1ccccc1 | < 10 | < 10 | 14 | 12 | < 10 | 12 | –
– | – | GENTAMICIN SULFATE | – | – | – | – | – | – | MIC (Escherichia coli [16]): 0.5 µg/mL; inhibition zone (IZ) (Staphylococcus aureus [7]): 26 mm; MIC (Micrococcus luteus [8]): 2 µg/mL; inhibition zone (IZ) (Micrococcus luteus [9]): 18 mm; MIC (Pseudomonas aeruginosa [10]): 1 µg/mL; MIC (Staphylococcus aureus [11]): 2 µg/mL; inhibition zone (IZ) (Escherichia coli [12]): 20 mm; MIC (Bacillus subtilis [13]): 2 µg/mL; inhibition zone (IZ) (Bacillus subtilis [14]): 25 mm; inhibition zone (IZ) (Pseudomonas aeruginosa [15]): 19 mm
– | 8 (≈ 26.4 µM) | CSCCSc1nc(-c2ccccc2)c(C#N)c(=O)[nH]1 | 14 | 18 | 18 | 15 | 21 | 16 | –
2 (≈ 4.47 µM) | 1 (≈ 2.24 µM) | N#Cc1c(Nc2ccc(F)cc2)nc(SCc2ccc(Cl)cc2)nc1-c1ccccc1 | < 10 | < 10 | 18 | 19 | < 10 | 16 | MIC (Micrococcus luteus [8]; IFO 3232, 24 h): 4 µg/mL (≈ 8.95 µM)
– | – | CCSCCSc1nc(-c2ccccc2)c(C#N)c(=O)[nH]1 | 12 | 14 | 16 | 12 | 16 | 12 | –
– | – | Cc1ccc(Sc2nc(SCc3ccc(Cl)cc3)nc(-c3ccccc3)c2C#N)cc1 | < 10 | < 10 | 13 | 11 | < 10 | 14 | –
– | – | N#Cc1c(-c2ccccc2)nc(SCc2ccccc2)[nH]c1=O | < 10 | < 10 | 17 | 16 | < 10 | 16 | –
– | – | N#Cc1c(Nc2ccc(C(F)(F)F)cc2)nc(SCc2ccc(Cl)cc2)nc1-c1ccccc1 | < 10 | < 10 | 17 | 13 | < 10 | 15 | –
– | – | N#Cc1c(Nc2ccccc2C(F)(F)F)nc(SCc2ccc(Cl)cc2)nc1-c1ccccc1 | < 10 | < 10 | 12 | 10 | < 10 | 12 | –
– | – | Cc1ccccc1Sc1nc(SCc2ccc(Cl)cc2)nc(-c2ccccc2)c1C#N | < 10 | < 10 | < 10 | < 10 | < 10 | < 10 | –
– | – | N#Cc1c(Nc2cccc(C(F)(F)F)c2)nc(SCc2ccc(Cl)cc2)nc1-c1ccccc1 | < 10 | < 10 | 14 | 11 | < 10 | 14 | –
– | – | Clc1ccccc1C(c1ccccc1)(c1ccccc1)n1ccnc1 [CLOTRIMAZOLE] | – | – | – | – | – | – | zone of inhibition at 100 µg/disc (Candida albicans [17]): 21 mm
8 (≈ 22.6 µM) | 8 (≈ 22.6 µM) | N#Cc1c(O)nc(SCc2ccc(Cl)cc2)nc1-c1ccccc1 | < 10 | 12 | 19 | 19 | 14 | 20 | MIC (Micrococcus luteus [8]; IFO 3232, 24 h): 8 µg/mL (≈ 22.6 µM)

Compound | MIC (Staphylococcus aureus [11]; IFO 3060, 24 h) [µg/mL] | MIC (Bacillus subtilis [13]; IFO 3007, 24 h) [µg/mL] | zone of inhibition at 200 µg/disc (Candida albicans [1]) [mm] | zone of inhibition at 200 µg/disc (Pseudomonas aeruginosa [2]) [mm] | zone of inhibition at 200 µg/disc (Bacillus subtilis [3]) [mm] | zone of inhibition at 200 µg/disc (Micrococcus luteus [4]) [mm] | zone of inhibition at 200 µg/disc (Escherichia coli [5]) [mm] | zone of inhibition at 200 µg/disc (Staphylococcus aureus [6]) [mm] | also measured
CC1(C)S[C@@H]2[C@H](NC(=O)[C@H](N)c3ccccc3)C(=O)N2[C@H]1C(=O)O.O.O.O [AMPICILLIN TRIHYDRATE] | 2 | 0.5 | – | – | – | – | – | – | zone of inhibition at 100 µg/disc (Staphylococcus aureus [7]; IFO 3060, 24 h, read-out: DIZ): 23 mm; MIC (Micrococcus luteus [8]; IFO 3232, 24 h): 2 µg/mL; zone of inhibition at 100 µg/disc (Micrococcus luteus [9]; IFO 3232, 24 h, read-out: DIZ): 19 mm; MIC (Pseudomonas aeruginosa [10]; IFO 3448, 24 h): 2 µg/mL; zone of inhibition at 100 µg/disc (Escherichia coli [12]; IFO 3301, 24 h, read-out: DIZ): 17 mm; zone of inhibition at 100 µg/disc (Bacillus subtilis [14]; IFO 3007, 24 h, read-out: DIZ): 21 mm; zone of inhibition at 100 µg/disc (Pseudomonas aeruginosa [15]; IFO 3448, 24 h, read-out: DIZ): 17 mm
